Assay results from ChEMBL document CHEMBL1671746, “TelA contributes to the innate resistance of Listeria monocytogenes to nisin and other cell wall-acting antibiotics” (2010).
In brackets after ≈: the same amount, converted by molar mass. Bridge positions count the residues as written; N and C are the ends. Square brackets hold non-standard residues; d marks the D form. Peptide text beside a SMILES is read from it. * marks the point of attachment. Ileψ(thiazoline)Cys = CC[C@H](C)[C@H](N)C1=N[C@H](C(=O)*)CS1; dOrn = NCCC[C@@H](N)C(=O)O

What was measured:
Format in all cases: functional
Listeria monocytogenes [1] = test: Antibacterial activity against 10^7 CFU/ml wild-type Listeria monocytogenes EGD-e Serovar 1/2a […] after 16 hrs by disk diffusion assay; details: read-out: IZ
Procedure, shortened: (§1)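 Stationary-phase (16 h) cultures were diluted to 10^7 CFU/ml and swabbed onto TSA-YE. 6-mm disks carrying a single antibiotic were laid on the agar. Zones of inhibition were measured after overnight (16 h) growth.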

Listeria monocytogenes [2] = test: Antibacterial activity against 10^7 CFU/ml telA-deficient Listeria monocytogenes EGD-e Serovar 1/2a at 10 ug after 16 hrs by disk diffusion assay; details: read-out: IZ; procedure, shortened: as §1
Listeria monocytogenes [3] = test: Antibacterial activity against 10^5 CFU/ml wild-type Listeria monocytogenes EGD-e Serovar 1/2a after 16 hrs by two fold serial dilution method
Procedure, shortened: (§2)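 Broth microdilution in TSB-YE: 2-fold serial dilutions of antimicrobial mixed 1:1 with target cells at 10^5 CFU/ml. Incubated 20 h for HPLC-purified nisin A, 16 h for other antimicrobials. MIC is the lowest concentration giving no visible growth. For nisin and gallidermin, the μg/ml value is converted from a μM value.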

Listeria monocytogenes [4] = test: Antibacterial activity against 10^5 CFU/ml telA-deficient Listeria monocytogenes EGD-e Serovar 1/2a after 16 hrs by two fold serial dilution method; procedure, shortened: as §2
Listeria monocytogenes [5] = test: Ratio of MIC wild-type Listeria monocytogenes EGD-e Serovar 1/2a to MIC for telA-deficient Listeria monocytogenes EGD-e Serovar 1/2a
Procedure, shortened: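 Both MICs come from the TSB-YE 2-fold broth microdilution (10^5 CFU/ml; 20 h for purified nisin A, 16 h for others). The ratio compares the parent EGDe MIC with the ΔtelA MIC.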

Listeria monocytogenes [6] = test: Antibacterial activity against 10^7 CFU/ml wild-type Listeria monocytogenes EGD-e Serovar 1/2a at 30 ug after 16 hrs by disk diffusion assay; details: read-out: IZ; procedure, shortened: as §1
Listeria monocytogenes [7] = test: Antibacterial activity against 10^7 CFU/ml telA-deficient Listeria monocytogenes EGD-e Serovar 1/2a at 30 ug after 16 hrs by disk diffusion assay; details: read-out: IZ; procedure, shortened: as §1
Listeria monocytogenes [8] = test: Antibacterial activity against 10^7 CFU/ml wild-type Listeria monocytogenes EGD-e Serovar 1/2a at 5 ug after 16 hrs by disk diffusion assay; details: read-out: IZ; procedure, shortened: as §1
Listeria monocytogenes [9] = test: Antibacterial activity against 10^7 CFU/ml telA-deficient Listeria monocytogenes EGD-e Serovar 1/2a at 5 ug after 16 hrs by disk diffusion assay; details: read-out: IZ; procedure, shortened: as §1
Listeria monocytogenes [10] = test: Antibacterial activity against 10^7 CFU/ml wild-type Listeria monocytogenes EGD-e Serovar 1/2a at 1 ug after 16 hrs by disk diffusion assay; details: read-out: IZ
Procedure, shortened: (§3)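 Stationary-phase (16 h) cultures diluted to 10^7 CFU/ml and swabbed onto TSA-YE agar. Six-millimetre disks infused with antibiotic placed on plates. Inhibition zones measured after overnight (16 h) growth. Strains grown at 37°C in tryptic soy broth with yeast extract.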

Listeria monocytogenes [11] = test: Antibacterial activity against 10^7 CFU/ml telA-deficient Listeria monocytogenes EGD-e Serovar 1/2a […] after 16 hrs by disk diffusion assay; details: read-out: IZ; procedure, shortened: as §3

| Compound | MIC (Listeria monocytogenes [3]) | MIC (Listeria monocytogenes [4]) | fold change (FC) (Listeria monocytogenes [5]) | zone of inhibition at 30 µg/disc (Listeria monocytogenes [6]) | zone of inhibition at 30 µg/disc (Listeria monocytogenes [7]) | also measured |
| --- | --- | --- | --- | --- | --- | --- |
| CC[C@H](C)[C@H](N)C1=N[C@H](C(=O)N[C@@H](CC(C)C)C(=O)N[C@H](CCC(=O)O)C(=O)N[C@H](C(=O)N[C@H]2CCCCNC(=O)[C@H](CC(N)=O)NC(=O)[C@@H](CC(=O)O)NC(=O)[C@H](Cc3cnc[nH]3)NC(=O)[C@@H](Cc3ccccc3)NC(=O)[C@H]([C@@H](C)CC)NC(=O)[C@@H](CCCN)NC2=O)[C@@H](C)CC)CS1 [BACITRACIN] ({Ileψ(thiazoline)Cys}-L[dE]IK[dOrn]I[dF]H[dD]N; lactam 4-C) | 256 µg/mL (≈ 180 µM) | 128 µg/mL (≈ 90 µM) | 2 | – | – | zone of inhibition at 10 µg/disc (Listeria monocytogenes [1]): 12.5 mm; zone of inhibition at 10 µg/disc (Listeria monocytogenes [2]): 15.1 mm |
| CO/N=C(\C(=O)N[C@@H]1C(=O)N2C(C(=O)O)=C(COC(C)=O)CS[C@H]12)c1csc(N)n1 [CEFOTAXIME] | 2 µg/mL (≈ 4.39 µM) | 1 µg/mL (≈ 2.2 µM) | 2 | 21.3 mm | 23.7 mm | – |
| COc1cccc(OC)c1C(=O)N[C@@H]1C(=O)N2[C@@H]1SC(C)(C)[C@@H]2C(=O)O [METHICILLIN] | – | – | – | – | – | zone of inhibition at 5 µg/disc (Listeria monocytogenes [8]): 25.6 mm; zone of inhibition at 5 µg/disc (Listeria monocytogenes [9]): 26.7 mm |
| Cc1onc(-c2ccccc2)c1C(=O)N[C@@H]1C(=O)N2[C@@H]1SC(C)(C)[C@@H]2C(=O)O [OXACILLIN] | – | – | – | – | – | zone of inhibition at 1 µg/disc (Listeria monocytogenes [10]): 10.7 mm; zone of inhibition at 1 µg/disc (Listeria monocytogenes [11]): 12.3 mm |

Now from value to compound, other results behind:

| MIC (Listeria monocytogenes [3]) | MIC (Listeria monocytogenes [4]) | Compound | fold change (FC) (Listeria monocytogenes [5]) | zone of inhibition at 30 µg/disc (Listeria monocytogenes [6]) | zone of inhibition at 30 µg/disc (Listeria monocytogenes [7]) | also measured |
| --- | --- | --- | --- | --- | --- | --- |
| 2.87 µg/mL (≈ 6.76 µM) | 1.44 µg/mL (≈ 3.39 µM) | CO/N=C(\C(=O)N[C@@H]1C(=O)N2C(C(=O)O)=C(COC(N)=O)CS[C@H]12)c1ccco1 [CEFUROXIME] | 2 | 21.1 mm | 24.4 mm | – |
| 1.97 µg/mL (≈ 0.91 µM) | 0.246 µg/mL (≈ 0.114 µM) | C/C=C(/NC(=O)[C@H](CCCCN)NC(=O)[C@H](C)NC(=O)[C@H]1CS[C@@H](C)[C@@H](NC(=O)[C@H]2CSC[C@@H](NC(=O)[C@H](C)NC(=O)[C@@H](N)[C@@H](C)CC)C(=O)N[C@@H](CCCCN)C(=O)N[C@@H](Cc3ccccc3)C(=O)N[C@@H](CC(C)C)C(=O)N2)C(=O)N2CCC[C@H]2C(=O)NCC(=O)N1)C(=O)NCC(=O)N[C@@H]1CSC[C@H]2NC(=O)[C@H](Cc3ccc(O)cc3)NC(=O)[C@@H](CS/C=C/NC2=O)NC(=O)[C@H](CC(N)=O)NC(=O)[C@H](Cc2ccccc2)NC1=O [GALLIDERMIN] | 8 | – | – | – |
